Test results published in ChEMBL document CHEMBL1129461 (J Med Chem, 1996).

biological target: T1, Protein kinase C beta type (Homo sapiens, UniProt P05771); assay: Evaluated against recombinant human Protein kinase C beta 1
Procedure, shortened: (§1)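 Recombinant human PKC isozymes expressed in SF9 cells via baculovirus, partly purified (50–90%). 32P transfer from 30 μM [32P]ATP to 200 μg/mL histone IIIS in 20 mM Hepes pH 7.5, 10 mM MgCl2, EGTA, CaCl2, phosphatidylserine, and diacylglycerol at the isozyme-dependent level giving half-maximal activation. 10 min at 30 °C, TCA stop, filter counting. No-lipid background subtracted.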

T1 sequence (P05771 whole entry): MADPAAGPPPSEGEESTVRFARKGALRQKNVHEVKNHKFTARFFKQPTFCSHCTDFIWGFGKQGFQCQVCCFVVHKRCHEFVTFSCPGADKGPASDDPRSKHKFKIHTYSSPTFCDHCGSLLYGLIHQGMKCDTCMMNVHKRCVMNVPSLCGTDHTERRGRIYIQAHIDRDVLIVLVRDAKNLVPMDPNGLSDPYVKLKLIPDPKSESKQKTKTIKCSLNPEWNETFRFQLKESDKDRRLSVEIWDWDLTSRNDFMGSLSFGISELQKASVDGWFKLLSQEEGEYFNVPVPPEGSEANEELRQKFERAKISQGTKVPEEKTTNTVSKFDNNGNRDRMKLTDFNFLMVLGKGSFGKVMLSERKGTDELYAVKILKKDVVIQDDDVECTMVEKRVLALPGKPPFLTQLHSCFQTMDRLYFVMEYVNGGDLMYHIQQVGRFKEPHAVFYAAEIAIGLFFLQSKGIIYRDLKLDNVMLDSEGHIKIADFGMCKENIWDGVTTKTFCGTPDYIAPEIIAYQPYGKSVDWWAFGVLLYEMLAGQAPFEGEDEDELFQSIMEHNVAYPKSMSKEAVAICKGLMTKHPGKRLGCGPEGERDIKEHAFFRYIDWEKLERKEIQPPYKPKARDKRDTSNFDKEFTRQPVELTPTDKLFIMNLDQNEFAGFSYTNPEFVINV

| IC50 [nM] | Compound |
| --- | --- |
| 460 | COC(=O)c1cccc(O)c1C(=O)c1c(O)cc(C(=O)OCCCc2ccc(O)cc2)cc1O |
| 960 | O=C(OCCCCc1ccc(O)cc1)c1cc(O)c(C(=O)c2c(O)cccc2C(=O)O)c(O)c1 |
| 4500 | O=C(NCCOC(=O)c1cc(O)c(C(=O)c2c(O)cccc2C(=O)O)c(O)c1)c1ccc(O)cc1 |
| 1600 | O=C(OCC(COc1ccc(O)cc1)NS(=O)(=O)c1ccccc1)c1cc(O)c(C(=O)c2c(O)cccc2C(=O)O)c(O)c1 (stereo not given) |
| 30 | O=C(NC1CNCCCC1OC(=O)c1cc(O)c(C(=O)c2c(O)cccc2C(=O)O)c(O)c1)c1ccc(O)cc1 (racemic) |
| 2800 | O=C(OCC(Cc1ccc(O)cc1)NS(=O)(=O)c1ccc2ccccc2c1)c1cc(O)c(C(=O)c2c(O)cccc2C(=O)O)c(O)c1 (stereo not given) |

biological target: T1, Protein kinase C beta type; assay: Evaluated against recombinant human Protein kinase C beta 2; procedure, shortened: as §1

| IC50 [nM] | Compound |
| --- | --- |
| 750 | COC(=O)c1cccc(O)c1C(=O)c1c(O)cc(C(=O)OCCCc2ccc(O)cc2)cc1O |
| 370 | O=C(OCCCCc1ccc(O)cc1)c1cc(O)c(C(=O)c2c(O)cccc2C(=O)O)c(O)c1 |
| 7500 | O=C(NCCOC(=O)c1cc(O)c(C(=O)c2c(O)cccc2C(=O)O)c(O)c1)c1ccc(O)cc1 |
| 830 | O=C(OCC(COc1ccc(O)cc1)NS(=O)(=O)c1ccccc1)c1cc(O)c(C(=O)c2c(O)cccc2C(=O)O)c(O)c1 (stereo not given) |
| 30 | O=C(NC1CNCCCC1OC(=O)c1cc(O)c(C(=O)c2c(O)cccc2C(=O)O)c(O)c1)c1ccc(O)cc1 (racemic) |
| 1800 | O=C(OCC(Cc1ccc(O)cc1)NS(=O)(=O)c1ccc2ccccc2c1)c1cc(O)c(C(=O)c2c(O)cccc2C(=O)O)c(O)c1 (stereo not given) |

biological target: Protein kinase C gamma type (Homo sapiens, UniProt P05129); assay: Evaluated against recombinant human Protein kinase C gamma; procedure, shortened: as §1

| IC50 [nM] | Compound |
| --- | --- |
| 4100 | COC(=O)c1cccc(O)c1C(=O)c1c(O)cc(C(=O)OCCCc2ccc(O)cc2)cc1O |
| 1400 | O=C(OCCCCc1ccc(O)cc1)c1cc(O)c(C(=O)c2c(O)cccc2C(=O)O)c(O)c1 |
| 6600 | O=C(NCCOC(=O)c1cc(O)c(C(=O)c2c(O)cccc2C(=O)O)c(O)c1)c1ccc(O)cc1 |
| 1600 | O=C(OCC(COc1ccc(O)cc1)NS(=O)(=O)c1ccccc1)c1cc(O)c(C(=O)c2c(O)cccc2C(=O)O)c(O)c1 (stereo not given) |
| 30 | O=C(NC1CNCCCC1OC(=O)c1cc(O)c(C(=O)c2c(O)cccc2C(=O)O)c(O)c1)c1ccc(O)cc1 (racemic) |
| 2700 | O=C(OCC(Cc1ccc(O)cc1)NS(=O)(=O)c1ccc2ccccc2c1)c1cc(O)c(C(=O)c2c(O)cccc2C(=O)O)c(O)c1 (stereo not given) |

biological target: Protein kinase C delta type (Homo sapiens, UniProt Q05655); assay: Evaluated against recombinant human Protein kinase C delta; procedure, shortened: as §1
Sequence (Q05655 whole entry): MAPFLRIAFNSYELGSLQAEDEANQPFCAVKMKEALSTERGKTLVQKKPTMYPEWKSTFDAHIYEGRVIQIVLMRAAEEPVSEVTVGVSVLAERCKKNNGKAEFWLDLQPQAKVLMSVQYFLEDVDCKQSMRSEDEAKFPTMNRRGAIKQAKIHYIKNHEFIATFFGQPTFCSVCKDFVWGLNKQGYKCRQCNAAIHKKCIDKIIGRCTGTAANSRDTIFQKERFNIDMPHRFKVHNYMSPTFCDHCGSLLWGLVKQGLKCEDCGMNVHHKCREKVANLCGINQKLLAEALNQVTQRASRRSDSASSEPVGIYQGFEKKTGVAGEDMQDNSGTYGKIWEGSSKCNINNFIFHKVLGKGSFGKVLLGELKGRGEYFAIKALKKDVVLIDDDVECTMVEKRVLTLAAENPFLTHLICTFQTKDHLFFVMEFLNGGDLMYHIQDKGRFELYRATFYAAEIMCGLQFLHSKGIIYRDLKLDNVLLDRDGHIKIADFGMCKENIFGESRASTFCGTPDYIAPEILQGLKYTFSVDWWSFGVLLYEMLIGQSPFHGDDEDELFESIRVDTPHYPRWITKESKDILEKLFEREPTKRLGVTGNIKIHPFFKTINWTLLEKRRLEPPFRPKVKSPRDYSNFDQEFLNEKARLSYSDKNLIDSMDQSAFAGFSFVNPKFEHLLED

| IC50 [nM] | Compound |
| --- | --- |
| 300 | COC(=O)c1cccc(O)c1C(=O)c1c(O)cc(C(=O)OCCCc2ccc(O)cc2)cc1O |
| 290 | O=C(OCCCCc1ccc(O)cc1)c1cc(O)c(C(=O)c2c(O)cccc2C(=O)O)c(O)c1 |
| 410 | O=C(NCCOC(=O)c1cc(O)c(C(=O)c2c(O)cccc2C(=O)O)c(O)c1)c1ccc(O)cc1 |
| 220 | O=C(OCC(COc1ccc(O)cc1)NS(=O)(=O)c1ccccc1)c1cc(O)c(C(=O)c2c(O)cccc2C(=O)O)c(O)c1 (stereo not given) |
| 23 | O=C(NC1CNCCCC1OC(=O)c1cc(O)c(C(=O)c2c(O)cccc2C(=O)O)c(O)c1)c1ccc(O)cc1 (racemic) |
| 2600 | O=C(OCC(Cc1ccc(O)cc1)NS(=O)(=O)c1ccc2ccccc2c1)c1cc(O)c(C(=O)c2c(O)cccc2C(=O)O)c(O)c1 (stereo not given) |

biological target: Protein kinase C alpha type (Homo sapiens, UniProt P17252); assay: Evaluated against recombinant human Protein kinase C alpha; procedure, shortened: as §1

| IC50 [nM] | Compound |
| --- | --- |
| 7800 | COC(=O)c1cccc(O)c1C(=O)c1c(O)cc(C(=O)OCCCc2ccc(O)cc2)cc1O |
| 3300 | O=C(OCCCCc1ccc(O)cc1)c1cc(O)c(C(=O)c2c(O)cccc2C(=O)O)c(O)c1 |
| 11000 | O=C(NCCOC(=O)c1cc(O)c(C(=O)c2c(O)cccc2C(=O)O)c(O)c1)c1ccc(O)cc1 |
| 18000 | O=C(OCC(COc1ccc(O)cc1)NS(=O)(=O)c1ccccc1)c1cc(O)c(C(=O)c2c(O)cccc2C(=O)O)c(O)c1 (stereo not given) |
| 67 | O=C(NC1CNCCCC1OC(=O)c1cc(O)c(C(=O)c2c(O)cccc2C(=O)O)c(O)c1)c1ccc(O)cc1 (racemic) |
| 3200 | O=C(OCC(Cc1ccc(O)cc1)NS(=O)(=O)c1ccc2ccccc2c1)c1cc(O)c(C(=O)c2c(O)cccc2C(=O)O)c(O)c1 (stereo not given) |

biological target: T2, Protein kinase C epsilon type (Homo sapiens, UniProt Q02156); assay: Evaluated against recombinant human Protein kinase C epsilon; procedure, shortened: as §1
T2 sequence (Q02156 whole entry): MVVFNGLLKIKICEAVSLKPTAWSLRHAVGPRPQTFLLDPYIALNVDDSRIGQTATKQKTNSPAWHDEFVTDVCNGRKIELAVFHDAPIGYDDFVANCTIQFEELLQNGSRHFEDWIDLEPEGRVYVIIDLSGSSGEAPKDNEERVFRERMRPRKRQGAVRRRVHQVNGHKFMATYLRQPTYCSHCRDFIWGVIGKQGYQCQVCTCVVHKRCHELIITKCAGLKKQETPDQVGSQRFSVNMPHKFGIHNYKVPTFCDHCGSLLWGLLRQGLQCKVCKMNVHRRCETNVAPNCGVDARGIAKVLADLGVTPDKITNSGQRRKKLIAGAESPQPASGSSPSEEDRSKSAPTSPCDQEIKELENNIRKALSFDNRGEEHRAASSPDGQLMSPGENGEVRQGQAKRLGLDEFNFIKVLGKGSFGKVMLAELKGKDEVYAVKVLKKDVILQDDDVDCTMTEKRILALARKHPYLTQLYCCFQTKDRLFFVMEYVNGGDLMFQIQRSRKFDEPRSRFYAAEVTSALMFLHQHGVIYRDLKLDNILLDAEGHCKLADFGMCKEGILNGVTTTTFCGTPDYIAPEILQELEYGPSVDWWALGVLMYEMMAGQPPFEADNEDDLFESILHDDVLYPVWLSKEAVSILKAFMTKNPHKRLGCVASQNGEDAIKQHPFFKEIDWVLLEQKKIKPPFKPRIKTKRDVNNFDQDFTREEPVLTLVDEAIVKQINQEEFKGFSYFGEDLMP

| IC50 [nM] | Compound |
| --- | --- |
| 30000 | O=C(OCCCCc1ccc(O)cc1)c1cc(O)c(C(=O)c2c(O)cccc2C(=O)O)c(O)c1 |
| 13000 | O=C(NCCOC(=O)c1cc(O)c(C(=O)c2c(O)cccc2C(=O)O)c(O)c1)c1ccc(O)cc1 |
| 47000 | O=C(OCC(COc1ccc(O)cc1)NS(=O)(=O)c1ccccc1)c1cc(O)c(C(=O)c2c(O)cccc2C(=O)O)c(O)c1 (stereo not given) |
| 39000 | O=C(OCC(Cc1ccc(O)cc1)NS(=O)(=O)c1ccc2ccccc2c1)c1cc(O)c(C(=O)c2c(O)cccc2C(=O)O)c(O)c1 (stereo not given) |

biological target: Protein kinase C eta type (Homo sapiens, UniProt P24723); assay: Evaluated against recombinant human Protein kinase C eta; procedure, shortened: as §1
Sequence (P24723 whole entry): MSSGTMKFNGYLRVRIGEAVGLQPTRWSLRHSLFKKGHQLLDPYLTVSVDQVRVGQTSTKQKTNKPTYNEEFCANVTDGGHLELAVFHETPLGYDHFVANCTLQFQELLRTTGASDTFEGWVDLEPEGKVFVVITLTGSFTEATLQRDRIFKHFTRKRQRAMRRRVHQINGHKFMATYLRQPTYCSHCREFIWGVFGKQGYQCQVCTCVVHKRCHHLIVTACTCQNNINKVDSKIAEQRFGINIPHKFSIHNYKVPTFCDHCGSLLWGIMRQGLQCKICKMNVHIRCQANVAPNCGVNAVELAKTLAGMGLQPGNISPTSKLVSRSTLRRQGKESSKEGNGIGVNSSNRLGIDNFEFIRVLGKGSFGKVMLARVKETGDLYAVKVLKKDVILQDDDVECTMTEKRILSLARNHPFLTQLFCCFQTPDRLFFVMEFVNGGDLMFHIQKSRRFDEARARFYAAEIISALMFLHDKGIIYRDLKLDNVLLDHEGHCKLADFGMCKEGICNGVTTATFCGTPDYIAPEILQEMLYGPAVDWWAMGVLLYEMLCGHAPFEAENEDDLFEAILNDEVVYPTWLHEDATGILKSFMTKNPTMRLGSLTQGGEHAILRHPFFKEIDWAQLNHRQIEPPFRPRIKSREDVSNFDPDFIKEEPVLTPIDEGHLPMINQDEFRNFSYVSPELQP

| IC50 [nM] | Compound |
| --- | --- |
| 170 | COC(=O)c1cccc(O)c1C(=O)c1c(O)cc(C(=O)OCCCc2ccc(O)cc2)cc1O |
| 250 | O=C(OCCCCc1ccc(O)cc1)c1cc(O)c(C(=O)c2c(O)cccc2C(=O)O)c(O)c1 |
| 230 | O=C(NCCOC(=O)c1cc(O)c(C(=O)c2c(O)cccc2C(=O)O)c(O)c1)c1ccc(O)cc1 |
| 500 | O=C(OCC(COc1ccc(O)cc1)NS(=O)(=O)c1ccccc1)c1cc(O)c(C(=O)c2c(O)cccc2C(=O)O)c(O)c1 (stereo not given) |
| 20 | O=C(NC1CNCCCC1OC(=O)c1cc(O)c(C(=O)c2c(O)cccc2C(=O)O)c(O)c1)c1ccc(O)cc1 (racemic) |
| 35000 | O=C(OCC(Cc1ccc(O)cc1)NS(=O)(=O)c1ccc2ccccc2c1)c1cc(O)c(C(=O)c2c(O)cccc2C(=O)O)c(O)c1 (stereo not given) |

biological target: not listed separately; assay: Evaluated against bovine heart Protein Kinase A (PKA)

| IC50 [nM] | Compound |
| --- | --- |
| > 50000 | O=C(OCCCCc1ccc(O)cc1)c1cc(O)c(C(=O)c2c(O)cccc2C(=O)O)c(O)c1 |
| 8400 | O=C(NCCOC(=O)c1cc(O)c(C(=O)c2c(O)cccc2C(=O)O)c(O)c1)c1ccc(O)cc1 |
| > 50000 | O=C(OCC(COc1ccc(O)cc1)NS(=O)(=O)c1ccccc1)c1cc(O)c(C(=O)c2c(O)cccc2C(=O)O)c(O)c1 (stereo not given) |
| 60 | O=C(NC1CNCCCC1OC(=O)c1cc(O)c(C(=O)c2c(O)cccc2C(=O)O)c(O)c1)c1ccc(O)cc1 (racemic) |
| > 50000 | O=C(OCC(Cc1ccc(O)cc1)NS(=O)(=O)c1ccc2ccccc2c1)c1cc(O)c(C(=O)c2c(O)cccc2C(=O)O)c(O)c1 (stereo not given) |
